SENP6 inh – SENP6 protease inhibitors, primary screen, biochemical, luminescence, uHTS | Sentrin-specific protease 6 (Homo sapiens), Q9GZR1 | Recombinant SENP6 catalytic domain, aminoluciferin luminescence | inhibition, % at 10 µM | actives 1.8% (n = 330,000);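 active = inhibition above about 50% at the single tested dose, limit read from the data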;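 also: plate controls were DMSO wells with enzyme for no effect and DMSO wells lacking enzyme for full effect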
SENP8 block-1 – SENP8 protease inhibitors, primary screen, biochemical, luminescence; Sentrin-specific protease 8 (Homo sapiens), Q96LD8; purified SENP8, Z-RLRGG-aminoluciferin cleavage; inhibition, % at 10 µM; actives 1.2% (n = 330,000); AID 2540, 2010; in the data active = inhibition above about 50%
Target sequence (Q96LD8 whole entry, looked up): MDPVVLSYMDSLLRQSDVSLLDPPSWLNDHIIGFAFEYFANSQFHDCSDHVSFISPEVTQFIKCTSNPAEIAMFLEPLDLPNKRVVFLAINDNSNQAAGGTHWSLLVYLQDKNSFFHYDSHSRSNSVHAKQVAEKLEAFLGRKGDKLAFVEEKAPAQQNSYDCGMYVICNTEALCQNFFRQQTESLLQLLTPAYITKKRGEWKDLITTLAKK
SENP8 block-2 – human SENP8 protease inhibitors, primary screen, biochemical, fluorescence, Nedd8 protein substrate, uHTS; inhibition, % at 20 µM; AID 602440, 2012; actives 0.64% (n = 360,000); recombinant SENP8; Sentrin-specific protease 8 (Homo sapiens), Q96LD8; in the data active = inhibition mostly above about 40%, no sharp cut-off; inactive = mostly below about 27%
SENP7 inh – SENP7 protease inhibitors, primary screen, biochemical, luminescence, uHTS; recombinant SENP7, Z-RLRGG-aminoluciferin luminescence, 40 min; inhibition, % at 5 µM; actives 1.5% (n = 330,000); Sentrin-specific protease 7 (Homo sapiens), Q9BQF6;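 active = inhibition above about 50% at the single test dose, limit read from the data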;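 also: plate controls were DMSO with enzyme for no effect and no enzyme buffer wells for full effect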
SENP1 FRET inh – human SENP1 catalytic domain inhibitors, primary screen, biochemical, FRET, uHTS. Sentrin-specific protease 1 (Homo sapiens), Q9P0U3. recombinant SENP1 catalytic domain, CyPet-SUMO1-YPet FRET cleavage. inhibition, % at 10 µM. actives 0.21% (n = 360,000);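 active = inhibition at least 30% at 10 µM, raw YFP signal under a set limit, fluorescence ratio 0.5 to 1.5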;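 also: 0% = enzyme with DMSO and 100% = no enzyme wells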
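Controls: no-enzyme wells low, DMSO-plus-enzyme wells high control. Test system: human recombinant His6-tagged SENP1 catalytic domain enzyme. Reagent: SFCypet-SUMO1-SFYpet FRET protein substrate, 25 nM final. Doses: one dose per compound, 10 µM, 0.5% DMSO. Detection: FRET, CFP and YFP emission. Timing: 50 min reaction at room temperature.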
SENP8 confirm – SENP8 protease inhibitors, retest, confirmation, biochemical, luminescence, single concentration; shares compounds with SENP7 inh; Recombinant SENP8, Z-RLRGG-aminoluciferin luminescence, 60 min; inhibition, % at 12.5 µM; actives 40% (n = 6,200);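 active = mean inhibition across replicates above about 50%, limit read from the data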
SENP6 confirm – SENP6 protease inhibitors, confirmation, biochemical, luminescence, single concentration | inhibition, % at 12.5 µM | shares compounds with SENP7 inh | recombinant SENP6, Z-RLRGG-aminoluciferin luminescence | actives 58% (n = 6,200)
SENP7 conf – SENP7 protease inhibitors, retest, confirmation, biochemical, luminescence, single concentration. shares compounds with SENP7 inh. recombinant SENP7, Z-RLRGG-aminoluciferin luminescence, 40 min. inhibition, % at 12.5 µM. actives 69% (n = 6,200). AID 488917, 2010
Casp3 SENP sel – caspase-3 protease inhibitors, confirmation, selectivity assay for SENP inhibitor project, biochemical, single concentration; purified caspase-3, Z-DEVD-aminoluciferin luminescence, 60 min; actives 60% (n = 6,200); inhibition, % at 12.5 µM; AID 488918, 2010; shares compounds with SENP7 inh;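 active = mean inhibition above about 50%, limit read from the data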;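 also: plate controls were enzyme with DMSO for no effect and wells without caspase-3 for full effect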
Target sequence (P42574 28-227 limits assumed): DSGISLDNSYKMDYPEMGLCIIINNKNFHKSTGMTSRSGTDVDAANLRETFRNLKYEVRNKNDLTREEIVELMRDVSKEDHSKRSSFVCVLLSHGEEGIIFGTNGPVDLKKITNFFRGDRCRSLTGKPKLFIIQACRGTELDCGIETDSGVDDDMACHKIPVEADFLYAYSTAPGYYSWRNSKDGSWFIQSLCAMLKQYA
SENP luc ctr – interferes with luciferase luminescence in SENP counter-screen; shares compounds with SENP7 inh; Pre-incubated SENP8/Z-RLRGG-aminoluciferin, luciferase luminescence interference; inhibition, % at 12.5 µM; actives 39% (n = 6,200); AID 488919;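 active = mean inhibition above about 50% when retested at one dose, limit read from the data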;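 also: plate controls were DMSO wells with completed reaction for no effect and substrate without enzyme for full effect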
Starred values were filed as active, the others as inactive; i = inactive; . = no result shown. In the library only some 2.5% were active in any assay of this set; here they are far more common.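 The calls were made as follows, unless noted: active = mean inhibition above about 50% in the one-dose retest (limit read from the data); inactive = the rest.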

SMILES | SENP6 inh | SENP8 block-1 | SENP8 block-2 | SENP7 inh | SENP1 FRET inh | SENP8 confirm | SENP6 confirm | SENP7 conf | Casp3 SENP sel | SENP luc ctr
O=C(COc1cccc(F)c1)NNC(=O)Cc1ccc(Br)cc1 | -8 | -8 | -9 | 2 | 0 | . | . | . | . | .
CCOC(=O)Nc1ccc2c(c1)C(=NNC(=S)NC)c1ccccc1-2 | . | . | 36 | . | 9 | . | . | . | . | .
Cc1nc(Cl)sc1C(=O)Nc1ccc(C(C)(C)C)cc1 | -28 | 60* | 14 | 62* | 2 | 71* | 64* | 84* | 51* | 48
CCn1c(COc2ccccc2C)nc2ccccc21 | 75* | 58* | 18 | 47 | 0 | 41 | 40 | 78* | 53* | 29
Clc1c(-c2ccccc2)nnn1-c1ccccc1 | 91* | 76* | 16 | 77* | 0 | 74* | 81* | 96* | 75* | 76*
O=C1c2ccccc2C(=O)c2c1ccc1c(=O)n(C3CCCCC3)[nH]c21 | 17 | -8 | 33 | -3 | -3 | . | . | . | . | .
O=[N+]([O-])c1ccc(O)c(C=Nc2cccc3ccccc23)c1 | 58* | 61* | -422 | 19 | -23 | 9 | 12 | 0 | 1 | 0
CCN(CC)S(=O)(=O)c1ccc(N=NC2=C(O)CCCC2=O)cc1 | 26 | 4 | 19 | 8 | -1 | . | . | . | . | .
OC1COC(O)C(O)C1O (stereo not given) | -5 | 11 | 11 | -6 | 1 | . | . | . | . | .
Cn1cccc1C(=O)c1ccc(Cl)cc1Cl | -4 | -2 | 15 | -3 | -1 | . | . | . | . | .
CCOc1[nH]n(-c2ccccc2)c(=O)c1C=Nc1ccc(C)cc1 | -11 | -12 | 22 | -3 | 0 | . | . | . | . | .
Cc1cc(C)c(C)c(S(=O)(=O)Nc2ccccc2N2CCOCC2)c1C | -9 | 5 | 17 | -5 | 1 | . | . | . | . | .
COc1ccc(-c2nc(C#N)c(NCCc3ccccc3)o2)cc1OC | 72* | 57* | i | 59* | -1 | 6 | 66* | 90* | 56* | 59*
CC(C)S(=O)(=O)c1ccc(C(=O)Nc2ccc(F)cc2F)cn1 | 13 | -5 | 11 | 2 | 5 | . | . | . | . | .
Cc1ccc(/C(N)=N/OC(=O)c2ccco2)cc1 | 73* | 89* | 13 | 95* | 1 | 76* | 95* | 102* | 91* | 68*
COc1ccc(C2c3ccc(O)cc3Oc3ncn4nc(-c5ccncc5)nc4c32)cc1OC (stereo not given) | 67* | 8 | 8 | -2 | -22 | 12 | 8 | 5 | 2 | -3
O=C1CCCN1C(=O)CSc1ncnc2sccc12 | -13 | 6 | -14 | -7 | -14 | . | . | . | . | .
O=C(/C=C/Nc1ccccc1C(=O)O)c1cccs1 | 92* | 82* | -51 | 21 | -32 | 4 | 96* | 102* | 98* | 93*
